Assay results gathered from unrelated publications.
Each line is one published result; the experiments were not run side by side.
STING1 H232R: Stimulator of interferon genes protein (STING1, Homo sapiens, UniProt Q86WV6, H232R)
Phosphatidylserine lipase ABHD16A: Phosphatidylserine lipase ABHD16A (Homo sapiens, UniProt O95870)

O=C(Nc1ccc(I)cc1)N1CCC(n2c(=O)[nH]c3c(Br)cccc32)CC1
IC50 (N-glycosylase/DNA lyase (OGG1, Homo sapiens, UniProt O15527); enzyme activity; inhibitor; fluorescence): 0.342 µM

CC(C)[C@@H]1NC(=O)[C@@H]2CCCN2C(=O)[C@H](Cc2ccccc2)NC(=O)CSC[C@@H](C(=O)N[C@@H](Cc2ccc(O)cc2)C(N)=O)NC(=O)[C@H](Cc2c[nH]c3ccccc23)NC(=O)[C@H](CCCCN)NC(=O)[C@H](Cc2ccccc2)N(C)C(=O)[C@H](Cc2ccccc2)NC1=O
Kd (STING1 H232R; binding; SPR): 0.25 µM

CCCCCCCCCCCCCC1OC(=O)/C1=C\CCCCC(N)=O (stereo not drawn)
IC50 (Phosphatidylserine lipase ABHD16A; cell-free assay; inhibitor): 0.2 to 0.5 µM

CC(C)C[C@H](NC(=O)[C@H](Cc1ccccc1)NC(=O)[C@H](Cc1ccc(O)cc1)NC(=O)CNC(=O)[C@H](CCCCN)NC(=O)[C@H](CO)NC(=O)[C@H](CCC(N)=O)NC(=O)CNC(=O)[C@@H](NC(=O)[C@H](CO)NC(=O)[C@@H]1CCCN1C(=O)[C@H](CO)NC(=O)[C@H](CCC(N)=O)NC(=O)[C@H](Cc1ccc(O)cc1)NC(=O)[C@H](CCC(=O)O)NC(=O)[C@H](C)NC(=O)[C@H](CCCCN)NC(=O)[C@@H](N)Cc1ccccc1)C(C)C)C(=O)N[C@@H](Cc1ccccc1)C(=O)N[C@@H](CCCNC(=N)N)C(=O)N1CCC[C@H]1C(=O)N[C@@H](CCCNC(=N)N)C(=O)N[C@@H](CC(N)=O)C(N)=O
EC50 (Neuromedin-U receptor 1 (NMUR1, Homo sapiens, UniProt Q9HB89); inositol phosphate; agonist; TR-FRET): 0.00045 µM

NC(=O)CCCC/C=C1\C(=O)OC1CCCCCCCCCc1ccccc1 (stereo not drawn)
IC50 (Phosphatidylserine lipase ABHD16A; enzyme activity; inhibitor): 0.2 to 0.5 µM

Oc1ccc(/C=C/c2cc(O)cc(O)c2)cc1
Kd (Troponin C, slow skeletal and cardiac muscles (TNNC1, Human, UniProt P63316); binding; NMR): 240 µM

Nc1nccc(-c2cccc(-c3ccccc3)c2)n1
Kd (Phosphatidylinositol 5-phosphate 4-kinase type-2 gamma (PIP4K2C, Homo sapiens, UniProt Q8TBX8); binding): 0.064 µM

CC(C)CCC[C@@H](C)[C@H]1CC[C@H]2[C@@H]3C[C@@H](n4cncc4CCN)[C@@]4(O)C[C@@H](O)CC[C@]4(C)[C@H]3CC[C@]12C
IC50 (Bifunctional epoxide hydrolase 2 (EPHX2, Homo sapiens, UniProt P34913); enzyme activity; inhibitor): > 100 µM

CC(=O)CC(=O)C(=O)O
Ki (4-hydroxy-tetrahydrodipicolinate synthase (dapA, Escherichia coli K-12, UniProt P0A6L2); enzyme activity; inhibitor; absorbance): 1.4 µM

c1c[nH]cn1
Kd (Nitric oxide synthase, inducible (Nos2, Mus musculus, UniProt P29477); binding): 56 µM

CC(C)C[C@@H]1NC(=O)[C@H](Cc2ccc(O)cc2)NC(=O)[C@H](C(C)C)NC(=O)[C@H](Cc2ccc(O)cc2)NC(=O)[C@H](CC(N)=O)NC(=O)[C@H](Cc2ccccc2)N(C)C(=O)[C@@H]2CCCN2C(=O)[C@H](Cc2ccc(O)cc2)NC(=O)[C@H](C(C)C)NC(=O)[C@H](CC(C)C)NC(=O)[C@H](Cc2ccccc2)NC(=O)CSC[C@@H](C(=O)NCC(N)=O)NC1=O
IC50 (STING1 H232R; ligand displacement; TR-FRET): 38 µM

C[C@H]1CCC[C@H](O)CCC/C=C/c2cc(O)cc(O)c2C(=O)O1
EC50 (Estrogen receptor beta (ESR2, Homo sapiens, UniProt Q92731); reporter gene; agonist; luciferase): 0.00044 µM
